A selection: hits, their analogues and other compounds. The true share with any hit is near 2.2%.
F-actin modifier: cytoskeleton assembly modification | HUVEC TNFa F-actin phalloidin imaging, high content | inhibition, % at 2 µM | 91,000 compounds, 0.18% hits | AID 836;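 active = inhibition above the batch mean plus 3 SD and confirmed as a hit by visual image inspection, cut at about 30% in these data, passing the limit was not always enough; inconclusive = above the inhibition threshold but rejected on visual inspection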
FAK inh: FAK (human) kinase inhibition | Q05397 | biochemical FAK kinase activity assay | inhibition, %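 (tested at 7 µM)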 | 97,000 compounds, 0.84% hits; in the data active = inhibition above about 19%
Plk1 PBD FP: Plk1 (human) PBD binding inhibition. inhibition, %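 (tested at about 20 µM)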. 97,000 compounds, 0.13% hits. Plk1 PBD phosphopeptide binding, fluorescence polarization. P53350; in the data active = inhibition above about 34%, passing the limit was not always enough
Target sequence (P53350 whole entry, looked up): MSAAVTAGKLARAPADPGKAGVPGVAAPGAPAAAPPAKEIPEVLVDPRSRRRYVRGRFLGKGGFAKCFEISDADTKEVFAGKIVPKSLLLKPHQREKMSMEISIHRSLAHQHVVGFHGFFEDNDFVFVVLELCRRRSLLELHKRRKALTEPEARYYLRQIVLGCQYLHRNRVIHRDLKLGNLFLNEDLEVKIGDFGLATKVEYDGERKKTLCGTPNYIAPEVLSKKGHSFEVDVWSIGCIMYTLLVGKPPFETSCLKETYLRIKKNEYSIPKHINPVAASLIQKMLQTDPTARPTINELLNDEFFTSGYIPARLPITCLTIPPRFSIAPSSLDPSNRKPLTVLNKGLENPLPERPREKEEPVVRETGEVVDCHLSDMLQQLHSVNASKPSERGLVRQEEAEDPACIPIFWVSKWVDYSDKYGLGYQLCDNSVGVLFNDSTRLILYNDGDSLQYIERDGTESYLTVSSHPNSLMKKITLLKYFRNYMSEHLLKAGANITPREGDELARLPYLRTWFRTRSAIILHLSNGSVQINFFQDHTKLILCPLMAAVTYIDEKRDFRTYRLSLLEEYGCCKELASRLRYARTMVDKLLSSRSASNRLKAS
E-sel TNF inh: TNF alpha driven E-selectin expression inhibition; 120,000 compounds, 0.71% hits; HUVEC TNFa-induced E-selectin immunofluorescence, high content; inhibition, % at 2 µM;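 active = inhibition above the batch mean plus 3 SD, and confirmed as a hit on visual image review, cut at about 43% in these data; inconclusive = passes the inhibition cutoff but fails visual image review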
PLK1 kinase inh: inhibitors of human PLK1 kinase | 97,000 compounds, 0.53% hits | inhibition, % at 10 µM | P53350 | recombinant PLK1 kinase, TR-FRET peptide phosphorylation;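 active = inhibition of 50% or more in the single-concentration screen; inactive = inhibition below 50%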
Rev-RRE block: inhibitors of HIV-1 Rev-RRE RNA interaction; 97,000 compounds, 0.79% hits; P05866; Rev peptide-RRE RNA binding, FRET; AID 704; inhibition, % at 8 µM;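 active = inhibition above the screen-wide mean plus 3 SD, cut at about 35% in these data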
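Material: labelled RRE RNA duplex and labelled Rev peptide / Buffer or medium: HEPES pH 7.5 salt buffer with EDTA / Compound dosing: single point, 8 µM final nominal compound concentration / Benchmarks: DMSO low control, neomycin B high control / Timing: 5 min preincubation and 15 min binding, 25 °C / Technique: FRET fluorescence readout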
PLK1 confirm: PLK1 (human) kinase inhibition, confirmed; inhibition, % at 10 µM; 210 compounds, 20% hits; AID 744; shares compounds with PLK1 kinase inh; recombinant PLK1 kinase, TR-FRET peptide phosphorylation;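 active = inhibition at or above 50% in each of two repeat confirmation tests; inconclusive = one repeat below 50% inhibition, the other above; inactive = both repeats at or below 50% inhibition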
Plk1 interf: interferes with the Plk1 assay readout, not true inhibition. shares compounds with PLK1 kinase inh. Plk1 TR-FRET assay interference, compound added post-reaction. inhibition (interference), % at 10 µM. 210 tested, under 10 active. AID 756;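 active = both duplicate runs show 50% or greater inhibition; inconclusive = only one duplicate run shows over 50% inhibition; inactive = both runs show under 50% inhibition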
A number is an active result; - = inactive; ? = inconclusive; . = no result shown.

SMILES	F-actin modifier	FAK inh	Plk1 PBD FP	E-sel TNF inh	PLK1 kinase inh	Rev-RRE block	PLK1 confirm	Plk1 interf
COC1(OC)N=C(N)C2(C#N)C(c3cccc(Oc4ccccc4)c3)C12C#N (stereo unspecified)	-	-	-	.	-	-	.	.
CC1CCN(c2ncnc3c2cnn3-c2ccccc2)CC1	.	-	-	.	75	-	-	-
CCCCCn1c(=O)c(-c2nc3ccccc3[nH]2)c(O)c2ccccc21	.	.	.	-	.	.	.	.
Cc1ccc2c(c1)c(C)c(C)n2CC(O)CN1CCCCC1C (stereo unspecified)	.	-	-	.	70	-	-	-
Cc1nc(-c2cccnc2)sc1C(N)=O	-	-	-	-	76	-	-	-
CCOC(=O)N1CCC(N2CCN(S(=O)(=O)c3ccc(Cl)cc3)CC2)CC1	.	-	-	-	-	-	.	.
COCCn1c(C)cc(C(=O)CSc2nnc3ccccn23)c1C	.	-	-	.	72	-	-	-
C=CCNC(=O)c1nn2cccnc2c1Cl	?	-	-	-	130	-	-	-
Cc1ccccc1-c1nc(-c2cccnc2)no1	-	-	-	-	96	-	-	-
COc1ccccc1Nc1nc(N)nc(CN2CCOCC2)n1	.	-	-	.	72	-	-	-
CN1CCC2(CC1)N=C(c1ccc(F)cc1)C(=S)N2C(=O)c1ccc(C(C)(C)C)cc1	.	.	.	-	.	.	.	.
CCOC(=O)c1ccc(NC(=S)NCCCN2CCCCC2)cc1	-	-	-	-	113	-	-	-
O=S(=O)(Nc1nc2ccccc2[nH]1)c1ccccc1	-	-	-	-	-	-	.	.
Cc1cc(C(=O)N/N=C/c2cccc(Cl)c2Cl)no1	-	-	-	-	88	-	-	-
O=c1[nH]cnc2scc(-c3cccs3)c12	-	-	-	-	73	-	65	-
COc1ccc(OCc2nnc3n2N=C(c2ccc(C)cc2)CS3)cc1	.	-	-	.	72	-	-	-
CC(C)c1ccccc1NC(=O)COC(=O)COc1ccccc1[N+](=O)[O-]	.	.	.	-	.	.	.	.
O=c1[nH]cnc2sc(-c3ccccc3)cc12	-	-	-	-	78	-	68	-
C=CCNc1nc(N)c(C(=O)c2ccc3c(c2)OCO3)s1	-	-	-	-	75	-	74	-
COc1ccc(NC(=O)c2c(C(F)(F)F)nn(C)c2SCc2ccccc2Cl)cc1	.	-	-	.	-	-	.	.
CCOC(=O)c1c(-n2cccc2)sc2c1CCCC2=O	.	.	.	-	.	.	.	.
O=c1cc(N2CCOCC2)[nH]c(=O)n1-c1ccc(Cl)cc1	.	-	-	.	74	-	-	-
COCCCNC(=S)N1CCC(NC(=O)c2ccco2)CC1	.	.	.	-	.	.	.	.
O=C(CSc1n[nH]c(-c2ccc(Cl)cc2Cl)n1)Nc1ccccn1	-	-	-	-	78	-	74	-
Cn1cccc1C(=O)NC(=O)COC(=O)c1cc(S(=O)(=O)N2CCCCC2)ccc1Cl	.	.	.	-	.	.	.	.
SMILES	F-actin modifier	FAK inh	Plk1 PBD FP	E-sel TNF inh	PLK1 kinase inh	Rev-RRE block	PLK1 confirm	Plk1 interf
O=C(NC1CCCCCC1)c1cc(-c2ccccn2)nc2ccccc12	.	.	.	-	.	.	.	.
Cc1oc2ncnc(N)c2c1C	-	-	-	.	76	-	68	-
CC1Cc2cc(/C(O)=C3/C(=O)C(=O)N(CCCn4ccnc4)C3c3cccnc3)ccc2O1 (stereo unspecified)	-	-	-	-	-	-	.	.
CCCCN1C(=O)C2Cc3c([nH]c4ccccc34)CN2C1=S (stereo unspecified)	.	.	.	-	.	.	.	.
CC(Sc1nnc(-c2ccccc2Br)n1-c1cccc(C(F)(F)F)c1)C(N)=O (stereo unspecified)	.	.	.	-	.	.	.	.
Cc1ccc2c(c1)/C(=N/OC(=O)c1ccc(F)cc1)CCS2	-	-	-	-	124	-	-	-
c1coc(-c2ccnc3ncnn23)c1	.	.	.	-	.	.	.	.
Cc1ccc(C)c(NC(=O)CSc2nnc(-c3ccco3)o2)c1	.	.	.	-	.	.	.	.
CC1(/[N+]([O-])=C/c2ccccc2F)CCCCC1=O (stereo unspecified)	.	.	.	-	.	.	.	.
Cc1cc2c(ccc3[nH]onc32)n1	-	-	-	-	72	-	-	-
O=C(NCCN1C(=O)C2C3C=CC(C3)C2C1=O)Nc1ccc(Br)cc1 (stereo unspecified)	.	-	-	.	72	-	-	-
Cc1cc(NC(=O)c2nn3cccnc3c2Cl)no1	-	-	-	.	-	-	.	.

Screening results deposited in PubChem BioAssay by several laboratories.
